Measurements reported in the EternaBench riboswitch data.

System: MS2 coat protein
Assay: apparent Kd, MS2 coat protein; higher = weaker binding; RNA-MaP array; FMN 200 µM where present
Method in brief: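 Stalled E. coli RNA polymerase transcribed each design on Illumina sequencing-chip clusters. The clusters were titrated with SNAP-549-labelled MS2 coat protein, starting at 0.7 or 1.5 nM and doubling up to 3 µM, first without ligand and then with constant ligand, in 100 mM Tris-HCl pH 7.5, 80 mM KCl, 4 mM MgCl2, BSA, DTT, yeast tRNA and Tween-20. Green signal was normalised to red-channel RNA signal and to the control-cluster median Fmax. The apparent Kd is the median of filtered binding-curve fits made for each cluster.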

[1] = designed as: OFF switch for flavin mononucleotide, no ligand
[2] = ligand present: flavin mononucleotide, designed as: OFF switch for flavin mononucleotide
[3] = designed as: ON switch for flavin mononucleotide, no ligand
[4] = ligand present: flavin mononucleotide, designed as: ON switch for flavin mononucleotide

Sequence | apparent Kd [1] | apparent Kd [2] | apparent Kd [3] | apparent Kd [4]
CCAGCGUAUGUGAGGAUAUGCUGGUCCUUGGAUCAGCAGAAGGCACAUGAGGAUCACCCAUGUGAUAACGUUGG | 0.0595 µM | 0.261 µM |  | 
UACAUGAGGAUCACCCAUGUUUUGUCGUGUAUGGUAUUUAUCUAGGAUAUCAUUUUAUUUAGUUAUGAGAAGGAGAAUAUUAAU | 0.0289 µM | 0.0344 µM |  | 
CGCUCAAGAGAGAAGGAUAGAAUCAGAAGGCGUAACAUGAGGAUCACCCAUGUUUAGUAGUGUAACGAGGAUAUGAAAUGAGCG | 0.00961 µM | 0.0108 µM |  | 
CCUAAGGACACAGGAUAUAGCGUGGUGGCUGGGCUCCCACGGCGAGCGGCGCUAGAAGGGUGACCACAUGAGGAUCACCCAUGU |  |  | 0.538 µM | 0.148 µM
AGAGGACAUGAGGAUCACCCAUGUAAGGAUAUGCGGAGAGUUUGGAGAGGUCGGGUAGGCAGAAGGUACAGGAG | 0.0651 µM | 0.0917 µM |  | 
GUCAGCUCGUGAGGAUAUACAACACUGCUUCGGCCGUGUAUUAAGAUCACAUGAGGAUCACCCAUGUAGAAGGCACGAGCUGAU | 0.0136 µM | 0.228 µM |  | 
AUCCGGCGUGUAGGAUAUGGAAAAGAUUAGAAACCAGAAGGACAUGAGGAUCACCCAUGUACAUGUAAACAGUCAUCACCGGAA | 0.0122 µM | 0.0351 µM |  | 
AUGAGCAACACAGGAUAUCUACGUGACAGAGCGAGAGAAGGGUGGGCCCAUGACUUACAUGAGGAUCACCCAUGUAGCUCCAAA |  |  | 0.0399 µM | 0.0972 µM
GUAGUGUAUGUAGGAUAUGUGAAGCAAAGCUUCACAGAAGGACAUGAGGAUCACCCAUGUAUUGCAGUCUGCAAUCAGACUGCU | 0.0434 µM | 0.152 µM |  | 
ACAAGGCAUGUAGGAUAUCCAUUGCGUCGCGAUGGAGAAGGACAACACACAUGAGGAUCACCCAUGUGAUCACCCAUGUCGUGU | 0.356 µM | 0.418 µM |  | 
AACAGUACAGGAUAUACAUGAGGAUCACCCAUGUGAAGAAUAAGUGGCGUACCACAAAGUAGAAGGGUACUGGA | 0.0293 µM | 0.12 µM |  | 
UUGGGACUAUCAGGAUAUGGUGUAGCCCAGUAAAGGACAUGAGGAUCACCCAUGUACCAUUGGUACCAGAAGGGAUGAUCCUAC |  |  | 0.0184 µM | 0.0148 µM
UGUAUACAGUCAGGAUAUCAUAGGUUGGUGCUUCUCCAGUGGUACAUGAGGAUCACCCAUGUUUAUGAGAAGGGACUAUUACCU | 0.00782 µM | 0.0151 µM |  | 
AAAGGCCGAGGAUAUACAUGAGGAUCACCCAUGUGGACUCUGCAGAAUUGAUACCUAGGUAGAAGGUGGACCGG | 0.0149 µM | 0.0152 µM |  | 
CUGAGCUGAGGAUAUACAUGAGGAUCACCCAUGUGAAGUAGCUUGCGUACAGGCAGAUGUAGAAGGCAGUUCGG | 0.0391 µM | 0.179 µM |  | 
AUAAAUCAUGUAGGAUAUGCGUGGCGAAGCUAUGCAGAAGGACAUGAGGAUCACCCAUGUCAUUCCGUCUGCGUACAGACGGAA | 0.0345 µM | 0.308 µM |  | 
CAUCUCUAUGUAGGAUAUAGGACAACAACAGCACUAGAAGGACAUGAGGAUCACCCAUGUACACUACUCGCGUCAUCGUCUCGC | 0.00601 µM | 0.00622 µM |  | 
AGUUCACAUGAGGAUCACCCAUGUCAGGAUAUCGACUGAACAGCUUCGGCUGUUCAGUCGAGAAGGGACAAUUA | 0.0466 µM | 0.104 µM |  | 
AAAAAACAUGAGGAUCACCCAUGUGAGGAUAUCACUAGUCAGUCCUCAGAGUGAGUACUGAGAAGGCACAUAAA | 0.0869 µM | 0.0543 µM |  | 
UAUGCGAGAGGAUAUACAUGAGGAUCACCCAUGUGUCCGACACAAUUCAGUUGCAUAUGUAGAAGGCUUGCGAC | 0.0144 µM | 0.0196 µM |  | 
GCCUUAUCUGUCAGGAUAUACAAUAAUUUUUUUUUGUAGAAGGGACAUGAGGAUCACCCAUGUACAUUACAUUG | 0.04 µM | 0.201 µM |  | 
AGUUAAUAUCGAGGAUAUCUCAUGAAUACAUGAGGAUCACCCAUGUGAAUGGGAGAAGGCGAUAUUAACAGCAUGUUACAUGCA |  |  | 0.0126 µM | 0.00652 µM
CAGCGCUGUCGAGAGGAUAUGCGGUGAUGGACAUGAGGAUCACCCAUGUUAGCGAUAGUAUUACGGUAGAAGGCUCUACAGCUGC |  |  | 0.0922 µM | 0.0167 µM
GUGGUCAGACAUGAGGAUCACCCAUGUGGAAUAAAUAAGGUCAAGGAUAUUCAAUAUAGGAUAUAGAAGAAGGUGAGGUUGGUG |  |  | 0.136 µM | 0.188 µM
AUCGUGUUAGGAUAUACACGACGCUGGGUAGCUAGCGGAGGGUAGAAGGGACAUGAGGAUCACCCAUGUUCGGG | 0.157 µM | 0.282 µM |  | 
GUCAGCUCGUGAGGAUAUACAACACUGCUUCUGCAGUGUAUUAAGAUCACAUGAGGAUCACCCAUGUAGAAGGCACGAGCUGAU | 0.0128 µM | 0.234 µM |  | 
GGUGCCAUGUAGAAGGCAGAUCUGAUUCAGAUCUGAGGAUAUACAUGAGGAUCACCCAUGUAAAUGCACCGCACGAGAGUGCAA | 0.0331 µM | 0.149 µM |  | 
GGAUCGAAUGUGAGGAUAUGCAGGUCCUUGGAUCUGCAGAAGGCACAUGAGGAUCACCCAUGUGACCAAGAUCC | 0.05 µM | 0.548 µM |  | 

Sequence | apparent Kd [1] | apparent Kd [2] | apparent Kd [3] | apparent Kd [4]
ACUAGAUGAGGAUAUACACAUUUUAGUGUUCCUCUAGAUUAACAUGAGGAUCACCCAUGUAGAAGGCAUCAUUU | 0.0785 µM | 0.231 µM |  | 
GCCUUAUCCGUCAGGAUAUACAGCCGUUAGUUGUUGUAGAAGGGACAUGAGGAUCACCCAUGUACGUACCAUUG | 0.0187 µM | 0.0307 µM |  | 
UUGGACGUCGUAGGAUAUGUAGAAUAUUCCUACAUGAGGAUCACCCAUGUUGACAUGGAAGAAGGACAGAAGGACGAUGUCCAU |  |  | 0.00697 µM | 0.00537 µM
AAAAAGUCAGGAUAUACAUGAGGAUCACCCAUGUAAAAAAAAGGGAAAAAAAAAAAGGGUAGAAGGGACGAAAA | 0.0377 µM | 0.033 µM |  | 
AGGGAGUGAGGAUAUGCUGCUCGUCACUUGCGUGAUGAGUAGCAGAAGGUACAUGAGGAUCACCCAUGUAAAAA | 0.0284 µM | 0.019 µM |  | 
AGGAUACACCAGAAGGACAUGAGGAUCACCCAUGUAGGAUAUGGGUACGCCGACAUUAGUCUGCUCUCGGUAGACUUUCCUGAU |  |  | 0.0751 µM | 0.0104 µM
AAACACAAACAUGAGGAUCACCCAUGUUAUGAAAAUACUGGGAGAAGGGCGAUUGCAAAGCAAUCGCAGGAUAUUCGUAUUGUG |  |  | 0.0767 µM | 0.0161 µM
UUGGACGUCGGAGGAUAUGUAGGAUAUUCCUACAUGAGGAUCACCCAUGUUGACAUGGAAGAAGGACAGAAGGACGAUGUCCAU |  |  | 0.352 µM | 0.00483 µM
CUAUGCGGAAUAGGAUAUUCGUUCAUGAGGAUAGAAGAAGGGUUACAUGAGGAUCACCCAUGUAUGCACAUGAGGAUCCCUUAG | 0.252 µM | 0.228 µM |  | 
AAUAACAGAGGAUAUACUAUUUUAUGUAUUUAUUAUUUUAAACAUGAGGAUCACCCAUGUAGAAGGCUGAUUAA | 0.0281 µM | 0.0305 µM |  | 
GGAUUACAUGAGGAUCACCCAUGUGAGGAUAUCGAUGUCCCUUGGCGCGUGCGGGACUCGAGAAGGCACUUGGA | 0.0478 µM | 0.248 µM |  | 
GGGUACAGUGAGAAGGUCUGCGGAUUCCUUAACAUGAGGAUCACCCAUGUAGAAGGAUAUCACAGGUAAAGGUCGGCUAACGAU | 0.00536 µM | 0.00658 µM |  | 
UUAUUAUGUGUAGGAUAUGCAUAUUAUUAUUAUGCAGAAGGACAUGAGGAUCACCCAUGUAUAUUAUUAUUAUAUAUUAUAUGU | 0.0211 µM | 0.0442 µM |  | 
CGGAGACAUGAGGAUCACCCAUGUGAGGAUAUGCAAGCCCGACUGAUCGUUAGCCUAUGUAGAAGGCACGGGUC | 0.0213 µM | 0.02 µM |  | 
UUAAAUCAUGUAGGAUAUGCAUGGCGAAGCUACGCAGAAGGACAUGAGGAUCACCCAUGUUAAAGCUUCCGAGUUCGGAGGCAA | 0.114 µM | 0.266 µM |  | 
GUCAGCUCGUGAGGAUAUACAUGUGCUGGAUACAGCACUAUUGAGUUCACAUGAGGAUCACCCAUGUAGAAGGCACGAGCUGAU | 0.0151 µM | 0.0281 µM |  | 
CUAAGUGCCGGAGGAUAUACAUGAGGAUCACCCAUGUCAGUCUGUUUACAUGUAGAAGGCCGGCGAACAAAGAACUUGCCACGA | 0.0438 µM | 0.242 µM |  | 
AAUAUAAAGAGCUGGAACCUAAUAACAUGAGGAUCACCCAUGUAGGAUAUCAGCACGAUAAGUGCUGAGAAGGACAUCCAGCUC | 0.0147 µM | 0.0148 µM |  | 
UGAACUAUGUAGAAGGCCCACAUUAAUAUGUAGGGAGGAUAUACAUGAGGAUCACCCAUGUAAAGAGCAAGAGGAUUUAACAGA | 0.0103 µM | 0.0217 µM |  | 
CUUAUGUGAGGAUAUGUACAGAAAAAAAAGGGUGUAACUGUACAGAAGGCACAUGAGGAUCACCCAUGUGCAUU | 0.0608 µM | 0.0504 µM |  | 
GACUUGGCUACAUGAGGAUCACCCAUGUUUGACUGGAUCGAUCAGGAUAUAGUGAUUUGCAACAAUUAGAAGGGAUAUUUACGG |  |  | 0.0498 µM | 0.0516 µM
AUAUUUAUUUAGAAGGACAUGAGGAUCACCCAUGUCGCUGGGCGCGGGAAACCGUGCCCGGCCAUGUAGGAUAUAGAUAGAUAU | 0.00878 µM | 0.00988 µM |  | 
ACAUGAGGAUCACCCAUGUUGAUAGUAGAAGGGACAGAGAAGAAGAAACAUGAGGAUCACCCAUGUCAGGAUAUGCGAAUUGGA |  |  | 0.0364 µM | 0.0336 µM
ACUCCUCCUGUUAGGAUAUGCAUCGGGCUUCCGCAGCAGAAGGAACAUGAGGAUCACCCAUGUCAAAUAAAAUC | 0.0196 µM | 0.155 µM |  | 
GAGGUAUAAGGAUAUACAUAGAUACAGACACAUGUUCAAGUACAUGAGGAUCACCCAUGUAGAAGGUAUAUAUC | 0.0336 µM | 0.0306 µM |  | 
CUUAUGUGAGGAUAUCAGUAGUAAAAAAAUAAAAUUACUACUGAGAAGGCACAUGAGGAUCACCCAUGUGCCUC | 0.0144 µM | 0.0134 µM |  | 
GGCGGUAAUGAGAAGGGUCACAUGAGGAUCACCCAUGUGCUCUUCGCCGUGACAGGAUAUCAUUGCCGUCAGGUUAGAUUUUUG | 0.00799 µM | 0.0254 µM |  | 
